The text below walks through data of article PMC2832854 (NeuroImage, 2009).

The target in series [1] is TSPO. Particulars: read-out: KI to monkey brain, ref Briard et al., 2008; cited from earlier work.
Series [2] concerns the target TSPO. Type of series: binding, human. Particulars: for Ki: read-out: KI of PBR28, displacement of [3H]PK 11195, mean ± SD; for Specific Binding: single radioligand concentration normalized to 0.5 nM, displacer PBR28.
The next series addresses T1, ABCG2 (Homo sapiens, UniProt Q9UNQ0).
T1 sequence (Q9UNQ0 1-655): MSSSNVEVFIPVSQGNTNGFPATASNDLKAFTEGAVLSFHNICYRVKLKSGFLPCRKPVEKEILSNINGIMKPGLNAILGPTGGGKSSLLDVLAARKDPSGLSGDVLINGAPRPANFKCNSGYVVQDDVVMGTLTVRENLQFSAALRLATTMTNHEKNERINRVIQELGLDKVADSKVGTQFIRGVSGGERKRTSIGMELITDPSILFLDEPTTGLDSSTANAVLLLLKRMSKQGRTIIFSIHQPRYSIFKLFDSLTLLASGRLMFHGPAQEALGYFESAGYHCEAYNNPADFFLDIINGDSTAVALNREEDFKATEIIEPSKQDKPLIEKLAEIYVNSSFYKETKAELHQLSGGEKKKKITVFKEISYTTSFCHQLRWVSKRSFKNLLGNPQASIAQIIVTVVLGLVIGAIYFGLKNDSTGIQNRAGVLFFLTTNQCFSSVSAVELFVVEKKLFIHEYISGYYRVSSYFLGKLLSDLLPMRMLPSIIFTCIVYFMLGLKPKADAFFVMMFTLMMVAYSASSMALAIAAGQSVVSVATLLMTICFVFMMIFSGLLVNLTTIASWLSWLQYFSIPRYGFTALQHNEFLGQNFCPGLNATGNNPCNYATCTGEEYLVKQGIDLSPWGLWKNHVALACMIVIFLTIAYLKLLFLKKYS
The series can be described thus: Substrate specificity: radioligand accumulation in H460 / H460/MX20 cells. Format: cell-based. Particulars: 5 nM radioligand.

For another series, the target named is ABCB1 (P-glycoprotein) (Homo sapiens, UniProt P08183). Format: cell-based. The note with it: 5 nM radioligand.
Sequence of ABCB1 (P-glycoprotein) (P08183 whole entry): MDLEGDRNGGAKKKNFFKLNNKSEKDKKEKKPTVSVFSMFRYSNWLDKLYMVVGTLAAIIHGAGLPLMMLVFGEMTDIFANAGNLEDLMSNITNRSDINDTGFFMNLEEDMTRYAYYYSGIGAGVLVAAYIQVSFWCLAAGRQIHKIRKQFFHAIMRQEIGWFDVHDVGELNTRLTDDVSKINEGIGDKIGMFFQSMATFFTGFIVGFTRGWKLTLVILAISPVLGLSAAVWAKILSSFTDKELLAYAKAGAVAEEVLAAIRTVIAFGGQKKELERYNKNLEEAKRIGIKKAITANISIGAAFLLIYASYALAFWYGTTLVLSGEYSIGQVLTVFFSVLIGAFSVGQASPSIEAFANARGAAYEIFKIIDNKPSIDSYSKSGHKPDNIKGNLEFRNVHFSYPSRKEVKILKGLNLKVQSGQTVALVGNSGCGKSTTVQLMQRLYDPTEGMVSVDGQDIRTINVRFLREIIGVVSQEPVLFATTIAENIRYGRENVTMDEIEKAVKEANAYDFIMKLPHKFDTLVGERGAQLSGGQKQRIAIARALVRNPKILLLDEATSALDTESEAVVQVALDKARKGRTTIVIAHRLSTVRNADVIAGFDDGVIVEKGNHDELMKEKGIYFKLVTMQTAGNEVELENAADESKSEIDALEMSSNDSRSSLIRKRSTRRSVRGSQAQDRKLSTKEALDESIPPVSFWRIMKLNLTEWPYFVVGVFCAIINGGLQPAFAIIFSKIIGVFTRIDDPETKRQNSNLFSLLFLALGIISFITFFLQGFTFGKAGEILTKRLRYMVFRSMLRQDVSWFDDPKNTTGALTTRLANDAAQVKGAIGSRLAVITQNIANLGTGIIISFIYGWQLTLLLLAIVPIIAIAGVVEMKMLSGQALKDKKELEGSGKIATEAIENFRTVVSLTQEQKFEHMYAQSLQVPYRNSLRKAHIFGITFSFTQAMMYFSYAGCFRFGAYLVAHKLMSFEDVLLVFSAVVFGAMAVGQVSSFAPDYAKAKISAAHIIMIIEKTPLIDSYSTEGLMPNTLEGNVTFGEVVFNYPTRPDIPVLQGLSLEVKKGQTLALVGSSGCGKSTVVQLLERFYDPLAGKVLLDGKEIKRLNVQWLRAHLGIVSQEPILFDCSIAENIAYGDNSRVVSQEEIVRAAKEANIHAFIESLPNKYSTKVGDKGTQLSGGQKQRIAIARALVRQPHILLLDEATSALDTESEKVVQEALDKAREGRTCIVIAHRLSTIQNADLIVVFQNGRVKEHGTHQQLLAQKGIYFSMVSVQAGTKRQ
Another series deals with ABCC1 (Homo sapiens, UniProt P33527). Briefly: Substrate specificity: radioligand accumulation in MCF-7 / MCF-7/VP16 cells. Particulars: 5 nM radioligand. Format: cell-based.
Sequence of ABCC1 (P33527 whole entry): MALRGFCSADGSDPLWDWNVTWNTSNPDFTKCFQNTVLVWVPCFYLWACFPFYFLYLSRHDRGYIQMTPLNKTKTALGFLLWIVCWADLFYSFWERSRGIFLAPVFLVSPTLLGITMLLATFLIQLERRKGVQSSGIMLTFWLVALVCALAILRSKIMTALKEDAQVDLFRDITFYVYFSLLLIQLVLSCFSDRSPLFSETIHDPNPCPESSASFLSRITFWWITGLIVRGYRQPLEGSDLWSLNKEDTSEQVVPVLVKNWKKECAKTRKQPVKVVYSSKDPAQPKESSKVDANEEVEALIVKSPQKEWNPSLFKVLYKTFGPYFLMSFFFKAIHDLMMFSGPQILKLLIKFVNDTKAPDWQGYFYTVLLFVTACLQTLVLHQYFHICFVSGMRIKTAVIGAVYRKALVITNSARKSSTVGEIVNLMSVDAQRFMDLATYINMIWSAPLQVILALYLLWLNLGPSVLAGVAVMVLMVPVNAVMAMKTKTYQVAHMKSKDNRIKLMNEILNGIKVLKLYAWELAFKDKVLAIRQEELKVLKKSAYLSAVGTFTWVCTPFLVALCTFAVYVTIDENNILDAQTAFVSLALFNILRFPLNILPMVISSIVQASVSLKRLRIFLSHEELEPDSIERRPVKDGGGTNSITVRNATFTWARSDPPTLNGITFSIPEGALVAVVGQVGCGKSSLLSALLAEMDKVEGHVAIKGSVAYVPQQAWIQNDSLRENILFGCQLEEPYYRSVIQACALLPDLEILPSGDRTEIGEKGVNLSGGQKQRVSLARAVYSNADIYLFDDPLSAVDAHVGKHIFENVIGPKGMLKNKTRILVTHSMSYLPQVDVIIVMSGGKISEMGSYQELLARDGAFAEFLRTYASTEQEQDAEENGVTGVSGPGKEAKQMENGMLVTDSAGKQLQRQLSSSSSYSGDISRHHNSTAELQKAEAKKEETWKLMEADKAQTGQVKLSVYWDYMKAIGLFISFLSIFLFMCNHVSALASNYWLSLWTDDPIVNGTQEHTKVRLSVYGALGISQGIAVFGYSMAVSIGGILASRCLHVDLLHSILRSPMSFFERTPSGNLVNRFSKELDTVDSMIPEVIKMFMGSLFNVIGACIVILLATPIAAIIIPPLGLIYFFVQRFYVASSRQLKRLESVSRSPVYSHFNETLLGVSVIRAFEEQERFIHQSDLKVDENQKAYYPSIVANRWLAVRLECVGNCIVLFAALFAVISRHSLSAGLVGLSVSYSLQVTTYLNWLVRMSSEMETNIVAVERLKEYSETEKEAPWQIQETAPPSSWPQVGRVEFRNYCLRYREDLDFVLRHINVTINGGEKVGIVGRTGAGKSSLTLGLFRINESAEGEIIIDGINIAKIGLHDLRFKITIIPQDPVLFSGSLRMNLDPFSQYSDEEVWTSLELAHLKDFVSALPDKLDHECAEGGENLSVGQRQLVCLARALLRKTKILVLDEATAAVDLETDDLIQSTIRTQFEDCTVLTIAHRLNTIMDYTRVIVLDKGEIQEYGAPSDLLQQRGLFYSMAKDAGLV
Series [3] deals with 18 kDa translocator protein (TSPO). Briefly: Human whole-body PET imaging, organ uptake in binders and non-binders. Format: in vivo. The note with it: for Organ uptake (area under time-activity curve): 5 to 20 min.
For series [4], the system named is TSPO. Type of series: in vivo, rhesus monkeys (Macaca mulatta). Particulars: for Decrease of area under the curve by pre-blockade: 0 to 120 min, nonradioactive PBR28; for Time at which uptake declined to 50% of peak: after pre-blockade. Summed up: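 Two male rhesus monkeys (13.2 ± 2.1 kg) each had two scans. The baseline scan followed i.v. 11C-labelled TSPO radioligand (276 ± 8 MBq, posterior tibial vein). The second followed unlabelled TSPO ligand 5 mg/kg i.v. given 30 min before radioligand (277 ± 21 MBq). 2D dynamic whole-body PET covered 4 segments, head to upper thigh, in 22 frames (75 s–15 min) over 120 min. Organ SUV curves were integrated over 5–20 and 0–120 min.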

Series [5] concerns TSPO. Type of series: in vivo, rhesus monkeys.
The subject of series [6] is TSPO. The note with it: cited from earlier work.
Series [7] concerns TSPO. Particulars: 0 to 120 min, ref Imaizumi et al., 2008, cited from earlier work.
Setting [8] is: saturation curve, homologous displacement, binders.

SMILES strings stand for the structures. Values joined by “and” are separate entries in the source; they are usually repeats but may differ in a detail not shown here. Equal entries are not always repeated. Where two headings read alike, the source gives them in different places.

By Ki is commonly meant a dissociation constant, usually derived from enzyme kinetics or from competition with a known ligand. As for `COc1ccccc1CN(C(C)=O)c1cnccc1Oc1ccccc1` [PBR28], the Ki is 0.94 nM on TSPO [1]; 6.1 ± 6.4 nM at TSPO [2] (binders); 67 nM and 67.4 nM at TSPO [2] (non-binders).
On to `COc1ccccc1CN(C(C)=O)c1cnccc1Oc1ccccc1` [[^3H]PBR28] [listing 1 of 2 here], for which the Substrate for transporter entry at ABCG2, at ABCB1 (P-glycoprotein) and at ABCC1 was “neither [^3H]PK 11195 nor [^3H]PBR8 was a substrate” each time.
For orientation: Kd means the constant that tells how readily two partners part at equilibrium. With `COc1ccccc1CN(C(C)=O)c1cnccc1Oc1ccccc1` [[^3H]PBR28] [listing 2 of 2 here], the “Specific binding, fold lower in non-binders than in binders” value in the series with TSPO [2] (eight non-binders vs ten binders, single radioligand concentration) came out at 36 fold. Further, in the series on TSPO [2] (leukocyte membranes), the “Affinity for TSPO, fold lower in non-binders than in binders” value is “more than ten-fold lower affinity”. Besides, in the series with TSPO [2] (setting [8]), the Bmax was 16.9 ± 8.0 pmol / mg protein and the dissociation constant Kd came out at 1.8 ± 0.6 nM. Moreover, the “Specific Binding” value with TSPO [2] (binders) is given as 7.2 ± 2.2 pmol / mg protein.
As for `CCC(C)N(C)C(=O)c1cc2ccccc2c(-c2ccccc2Cl)n1` (stereo not shown) [[^3H]PK 11195], the Substrate for transporter result at ABCG2, on ABCB1 (P-glycoprotein) and on ABCC1 was “neither [^3H]PK 11195 nor [^3H]PBR8 was a substrate” throughout. Besides, the Bmax in the series with TSPO [2] (setting [8]) is reported as 10.4 ± 7.1 pmol / mg protein; with TSPO [2] (saturation curve, homologous displacement, non-binders), 15.1 ± 12.0 pmol / mg protein. In addition, the “Specific Binding” value in the series on TSPO [2] (binders) is 1.3 ± 0.5 pmol / mg protein.
On to `CC[C@@H](C)N([11CH3])C(=O)c1cc2ccccc2c(-c2ccccc2Cl)n1` [[^11C]-(R)-PK 11195], for which the “Organ uptake (area under time-activity curve)” value (“Organ uptake” for short) in [3] (brain, binders (n = 5)) came out at 18.8 ± 1.0 SUV • min; in series [3] (brain, non-binders (n = 5)) it was 17.5 ± 2.0 SUV • min; in series [3] (heart, binders (n = 5)), 59.8 ± 4.9 SUV • min; in [3] (heart, non-binders (n = 5)) it was 48.8 ± 2.8 SUV • min; in series [3] (kidney, binders (n = 5)), 63.8 ± 3.2 SUV • min; in series [3] (kidney, non-binders (n = 5)), 60.7 ± 12.3 SUV • min. Further, the “Organ uptake” value in series [3] (lung, binders (n = 5)) amounted to 25.6 ± 3.7 SUV • min; in series [3] (lung, non-binders (n = 5)), 18.7 ± 2.5 SUV • min; in [3] (spleen, binders (n = 5)), 65.6 ± 9.3 SUV • min; in series [3] (spleen, non-binders (n = 5)), 53.4 ± 11.4 SUV • min. Moreover, the “Decrease of area under the curve by pre-blockade” value with TSPO [4] (brain) was determined as 14%; in the series with TSPO [4] (kidney) it was 30%; in the series with TSPO [4] (lung), 31%. The “Area under the time-activity curve” value is 28.2 SUV • min in the series on TSPO [4] (brain, 5 to 20 min, baseline); 29.1 SUV • min in the series with TSPO [4] (brain, 5 to 20 min, pre-blocked with PBR28 5 mg/kg i.v.); 75.1 SUV • min in the series on TSPO [4] (heart, 5 to 20 min, baseline); 33.6 SUV • min in the series on TSPO [4] (heart, 5 to 20 min, pre-blocked with PBR28 5 mg/kg i.v.); 166.3 SUV • min in the series on TSPO [4] (kidney, 5 to 20 min, baseline); 60.5 SUV • min in the series with TSPO [4] (kidney, 5 to 20 min, pre-blocked with PBR28 5 mg/kg i.v.). In addition, the “Area under the time-activity curve” value in the series on TSPO [4] (lung, 5 to 20 min, baseline) came to 29.6 SUV • min; with TSPO [4] (lung, 5 to 20 min, pre-blocked with PBR28 5 mg/kg i.v.) it was 18.3 SUV • min; in the series on TSPO [4] (spleen, 5 to 20 min, baseline), 87.1 SUV • min; in the series on TSPO [4] (spleen, 5 to 20 min, pre-blocked with PBR28 5 mg/kg i.v.), 20.6 SUV • min. Further, the “Time at which uptake declined to 50% of peak” value in the series with TSPO [4] (brain) was 30 min; with TSPO [4] (other organs), no more than 5 min. Moreover, the “Area under the time-activity curve lower in pre-blocked than in baseline scans” value in the series with TSPO [4] (peripheral organs (heart, lung, spleen, kidney), 5 to 20 min) is given as 38 – 76%. Moreover, the “Peak uptake of radioactivity in brain” value with TSPO [5] (after blockade with PBR28 5 mg/kg i.v.) worked out at 3.43 SUV; in the series with TSPO [5] (baseline) it was 1.64 SUV. The “Share of uptake in monkey brain that is specific (displaceable)” value in the series on TSPO [6] (without correction for peripheral clearance, ref Petit-Taboue et al., 1991) is “about 50%”.
As to `CC(=O)N(Cc1ccccc1O[11CH3])c1cnccc1Oc1ccccc1` [[^11C]PBR28], the “Uptake lower in non-binders than in binders” value in [3] (all five organs with high densities of TSPO (lung, heart, brain, kidney, spleen)) is listed as 50% to 75%. Further, the “Organ uptake” value in series [3] (brain, binders (n = 5)) is 27.3 ± 3.4 SUV • min; in series [3] (brain, non-binders (n = 5)), 13.8 ± 1.3 SUV • min; in [3] (heart, binders (n = 5)) it was 72.3 ± 10.3 SUV • min; in [3] (heart, non-binders (n = 5)), 29.7 ± 4.7 SUV • min; in [3] (kidney, binders (n = 5)), 109.3 ± 12.9 SUV • min; in series [3] (kidney, non-binders (n = 5)), 33.4 ± 15.5 SUV • min. The “Organ uptake” value in [3] (lung, binders (n = 5)) is reported as 44.9 ± 6.5 SUV • min; in series [3] (lung, non-binders (n = 5)), 13.6 ± 2.0 SUV • min; in series [3] (spleen, binders (n = 5)) it was 131.6 ± 19.3 SUV • min; in [3] (spleen, non-binders (n = 5)), 34.1 ± 11.0 SUV • min. Also, the “Decrease of area under the curve by pharmacological blockade” value in the series on TSPO [7] (brain) is 42%; in the series with TSPO [7] (kidney), 50%; in the series with TSPO [7] (lung), 70%. In addition, the “Share of uptake in monkey brain that is specific” value in the series with TSPO [6] (ref Imaizumi et al., 2008) was “More than 90%”.
